Data: ChEMBL document CHEMBL3616423, “Design and synthesis of novel hydroxyanthraquinone nitrogen mustard derivatives as potential anticancer agents via a bioisostere approach” (Eur J Med Chem, 2015)
pIC50: −log10 of the molar value.

Key:
[1] = test system: MDA-MB-231; assay: Cytotoxicity against human MDA-MB-231 cells assessed as cell viability after 5 days by cell viability analyzer; format: functional, cell-based; conditions: MDA-MB-231, 120 h
Outline: (§1)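 Cells were grown in DMEM with 10% FBS, 4 mM glutamine, 1 mM sodium pyruvate, penicillin/streptomycin and amphotericin at 37 °C under 5% CO2, then seeded at 20,000 per well. They were exposed to five doses from 0.01 to 10 μM for 5 days, with DMSO vehicle as control. Viable cells were counted, and % viability was calculated as treated/vehicle. IC50 was taken from dose-response curves over three independent experiments.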

[2] = test system: HeLa; assay: Cytotoxicity against human HeLa cells assessed as cell viability after 5 days by cell viability analyzer; format: functional, cell-based; conditions: 120 h; outline: as §1
[3] = test system: MCF10; assay: Cytotoxicity against human MCF10 cells at 1 to 10 uM; format: cell-based; conditions: mcf10, 10 µM
[4] = test system: MDA-MB-231; assay: Ratio of chlorambucil IC50 to compound IC50 for human MDA-MB-231 cells assessed as cell viability after 5 days by cell viability analyzer; format: functional
Outline: (§2)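 Cells grown in DMEM with 10% FBS, 4 mM glutamine, 1 mM sodium pyruvate, penicillin/streptomycin and amphotericin at 37 °C under 5% CO2. They were seeded at 20,000 per well and exposed to test agents or chlorambucil at 5 doses (0.01–10 μM) for 5 days, with DMSO as vehicle. Viable cells were counted by analyzer and expressed as % of vehicle. IC50s for both agents came from dose-response curves over three independent experiments.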

[5] = test system: MCF7; assay: Ratio of chlorambucil IC50 to compound IC50 for human MCF7 cells assessed as cell viability after 5 days by cell viability analyzer; format: functional; outline: as §2
[6] = test system: HeLa; assay: Ratio of chlorambucil IC50 to compound IC50 for human HeLa cells assessed as cell viability after 5 days by cell viability analyzer; format: functional; outline: as §2

Structure (SMILES)	pIC50 [1]	pIC50 [2]	Activity [3]	Ratio IC50 [4]	Ratio IC50 [5]	Ratio IC50 [6]
CC(c1cc(O)c2c(c1O)C(=O)c1ccccc1C2=O)N(CCCl)CCCl (stereo not given)	6.00	6.81				
O=C1c2ccccc2C(=O)c2c(O)c(CN(CCCl)CCCl)cc(O)c21	6.68	6.86				
CCC(c1cc(O)c2c(c1O)C(=O)c1ccccc1C2=O)N(CCCl)CCCl (stereo not given)	7.07	6.98				
CCCC(c1cc(O)c2c(c1O)C(=O)c1ccccc1C2=O)N(CCCl)CCCl (stereo not given)	7.21	6.82				
CC(C)C(c1cc(O)c2c(c1O)C(=O)c1ccccc1C2=O)N(CCCl)CCCl (stereo not given)	7.11	6.66	Toxic			
CC(C)CC(c1cc(O)c2c(c1O)C(=O)c1ccccc1C2=O)N(CCCl)CCCl (stereo not given)	7.84	6.41				
O=C1c2ccccc2C(=O)c2c(O)c(C(Cc3ccccc3)N(CCCl)CCCl)cc(O)c21 (stereo not given)	7.29	6.18				
O=C1c2ccccc2C(=O)c2c(O)c(C(c3ccccc3)N(CCCl)CCCl)cc(O)c21 (stereo not given)	6.86	6.47	Toxic			
O=C1c2ccccc2C(=O)c2c(O)c(C(c3ccccc3F)N(CCCl)CCCl)cc(O)c21 (stereo not given)	9.23	6.21	Toxic	900		
O=C1c2ccccc2C(=O)c2c(O)c(C(c3cccc(F)c3)N(CCCl)CCCl)cc(O)c21 (stereo not given)	7.22	6.78	Toxic			
O=C1c2ccccc2C(=O)c2c(O)c(C(c3ccc(F)cc3)N(CCCl)CCCl)cc(O)c21 (stereo not given)	7.09	6.60	Toxic		100	
O=C1c2ccccc2C(=O)c2c(O)c(C(c3ccc(Cl)cc3)N(CCCl)CCCl)cc(O)c21 (stereo not given)	7.32	6.73				
O=C1c2ccccc2C(=O)c2c(O)c(C(c3ccc(Br)cc3)N(CCCl)CCCl)cc(O)c21 (stereo not given)	6.52	6.58				
COc1ccccc1C(c1cc(O)c2c(c1O)C(=O)c1ccccc1C2=O)N(CCCl)CCCl (stereo not given)	8.67	6.68	Toxic			
COc1cccc(C(c2cc(O)c3c(c2O)C(=O)c2ccccc2C3=O)N(CCCl)CCCl)c1 (stereo not given)	7.04	6.68	Toxic			
COc1ccc(C(c2cc(O)c3c(c2O)C(=O)c2ccccc2C3=O)N(CCCl)CCCl)cc1 (stereo not given)	7.89	6.34	Toxic			
Cc1ccc(C(c2cc(O)c3c(c2O)C(=O)c2ccccc2C3=O)N(CCCl)CCCl)cc1 (stereo not given)	7.65	7.03				10
Cc1ccc(C(c2cc(O)c3c(c2O)C(=O)c2ccccc2C3=O)N(CCCl)CCCl)cc1C (stereo not given)	6.41	6.63	Toxic			
O=C1c2cccc(O)c2C(=O)c2c1ccc(C(c1ccccc1)N(CCCl)CCCl)c2O (stereo not given)	6.50	6.51				
COc1cc(C(c2ccccc2)N(CCCl)CCCl)c(O)c2c1C(=O)c1ccccc1C2=O (stereo not given)	6.56	6.32	Toxic			
O=C(O)CCCc1ccc(N(CCCl)CCCl)cc1 [CHLORAMBUCIL]	6.28	6.03				
